Source: ChEMBL document CHEMBL2021883, “Amino acid, dipeptide and pseudodipeptide conjugates of ring-substituted 8-aminoquinolines: synthesis and evaluation of anti-infective, β-haematin inhibition and cytotoxic activities” (Eur J Med Chem, 2012)
≈ marks a conversion by molar mass, not a printed value. Calls of active or inactive are those of the source. Unless noted, the rule behind the calls is not given here.

Key:
Cryptococcus neoformans [1] = assay: Fungicidal activity against Cryptococcus neoformans at 20 ug/ml; type: functional, organism-based
Method in brief: (§1)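 Broth dilution antifungal testing followed the NCCLS reference method for yeasts, with 20 as the highest test concentration. MIC was the lowest concentration with no detectable growth. MFC was the lowest concentration killing the organism.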

Aspergillus fumigatus = assay: Antifungal activity against Aspergillus fumigatus; type: functional, organism-based
Method in brief: (§2)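 Yeasts and A. fumigatus were tested by broth microdilution following the NCCLS antifungal standards. The highest test concentration was 20.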

Plasmodium falciparum [2] = assay: Antimalarial activity against chloroquine-sensitive Plasmodium falciparum D6 assessed as plasmodial LDH activity; type: functional, organism-based
Cryptococcus neoformans [3] = assay: Antifungal activity against Cryptococcus neoformans; type: functional, organism-based; method in brief: as §2
Pichia kudriavzevii [4] = assay: Fungicidal activity against Candida krusei at 20 ug/ml; type: functional, organism-based; method in brief: as §1
[5] = Inhibition of beta-hematin formation; type: functional
Plasmodium falciparum [6] = assay: Antimalarial activity against chloroquine-resistant Plasmodium falciparum W2 assessed as plasmodial LDH activity; type: functional, organism-based
Candida albicans [7] = assay: Antifungal activity against Candida albicans at 20 ug/ml; type: functional, organism-based; method in brief: as §1
Escherichia coli = assay: Antimicrobial activity against Escherichia coli ATCC 35218 by CLSI method; type: functional, organism-based
Pseudomonas aeruginosa = assay: Antimicrobial activity against Pseudomonas aeruginosa ATCC 27853 by CLSI method; type: functional, organism-based
Method in brief: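 Antibacterial testing used CLSI/NCCLS broth dilution for aerobically growing bacteria, with 20 as the highest test concentration.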

Pichia kudriavzevii [8] = assay: Antifungal activity against Candida krusei at 20 ug/ml; type: functional, organism-based; method in brief: as §1
[9] = test system: Mycobacterium intracellulare; assay: Antimicrobial activity against Mycobacterium intracellulare ATCC 23068 by Franzblau method; type: functional, organism-based
Leishmania donovani = assay: Antileishmanial activity against Leishmania donovani promastigote by Alamar Blue assay; type: functional, organism-based
Nakaseomyces glabratus [10] = assay: Antifungal activity against Candida glabrata at 20 ug/ml; type: functional, organism-based; method in brief: as §1
Staphylococcus aureus [11] = assay: Antimicrobial activity against methicillin-resistant Staphylococcus aureus ATCC 43300 by CLSI method; type: functional, organism-based
Vero = assay: Cytotoxicity against african green monkey Vero cells upto 23.8 […] by neutral dye assay; type: cell-based, Chlorocebus sabaeus
Method in brief: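 Vero monkey kidney cells were exposed to compound up to a highest concentration of 23.8, with viability read by neutral red uptake.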

Nakaseomyces glabratus [12] = assay: Fungicidal activity against Candida glabrata at 20 ug/ml; type: functional, organism-based; method in brief: as §1
Candida albicans [13] = assay: Fungicidal activity against Candida albicans at 20 ug/ml; type: functional, organism-based; method in brief: as §1
Staphylococcus aureus [14] = assay: Antimicrobial activity against Staphylococcus aureus ATCC 29213 by CLSI method; type: functional, organism-based
[15] = Selectivity index, ratio of IC50 for african green monkey Vero cells to IC50 for chloroquine-resistant Plasmodium falciparum W2; type: toxicity, cell-based; details: Vero cells versus Plasmodium falciparum W2, read-out: Ratio IC50
[16] = Ratio of chloroquine IC50 to compound IC50 for inhibition of beta-hematin formation
[17] = Selectivity index, ratio of IC50 for african green monkey Vero cells to IC50 for chloroquine-sensitive Plasmodium falciparum D6; type: toxicity, cell-based; details: Vero cells versus Plasmodium falciparum D6, read-out: Ratio IC50
Plasmodium berghei [18] = assay: Antimalarial activity against Plasmodium berghei blood-schizont in mouse malaria model assessed as disease curative activity at 100 mg/kg, po after 60 days; type: functional
Method in brief: (§3)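 P. berghei-infected mice, 6 per group, received compound orally once daily for 4 days at 10, 25, 50 or 100 mg/kg/day. "Active" meant all treated animals were parasitaemia-negative up to D+7. "Curative" meant complete parasite elimination with survival to D+60. Outcomes were recorded as cured/total.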

Plasmodium berghei [19] = assay: Antimalarial activity against Plasmodium berghei blood-schizont in mouse malaria model assessed as elimination of parasitemia at 25 mg/kg, po for 4 days for 4 days measured after 7 days; type: functional, organism-based; design: dose 25 mg/kg; method in brief: as §3
Plasmodium berghei [20] = assay: Antimalarial activity against Plasmodium berghei blood-schizont in mouse malaria model assessed as elimination of parasitemia at 10 mg/kg, po for 4 days for 4 days measured after 7 days; type: functional, organism-based; design: dose 10 mg/kg; method in brief: as §3
Plasmodium berghei [21] = assay: Antimalarial activity against Plasmodium berghei blood-schizont in mouse malaria model assessed as elimination of parasitemia at 50 mg/kg, po for 4 days for 4 days measured after 7 days; type: functional, organism-based; design: dose 50 mg/kg; method in brief: as §3

COc1cc(NC(C)CCCNC(=O)CC[C@@H](NC(=O)[C@H](N)CCCCN)C(=O)O)c2nc(C(C)(C)C)ccc2c1 (some centres undefined)
Activity (Cryptococcus neoformans [1]): inactive
Activity (Aspergillus fumigatus): inactive
IC50 (Plasmodium falciparum [2]): Not Active
IC50 (Cryptococcus neoformans [3]): 15.2 µg/mL (≈ 26.5 µM)
MIC (Cryptococcus neoformans [3]): 20 µg/mL (≈ 34.9 µM)
Activity (Pichia kudriavzevii [4]): inactive
IC50 [5]: > 1000 µM
IC50 (Plasmodium falciparum [6]): Not Active
Activity (Candida albicans [7]): inactive
Activity (Escherichia coli): inactive
Activity (Pseudomonas aeruginosa): inactive
Activity (Pichia kudriavzevii [8]): inactive
Activity [9]: inactive
IC50 (Leishmania donovani): Not Active
IC90 (Leishmania donovani): inactive
Activity (Nakaseomyces glabratus [10]): inactive
Activity (Staphylococcus aureus [11]): inactive
IC50 (Vero): Non-toxic
Activity (Nakaseomyces glabratus [12]): inactive
Activity (Candida albicans [13]): inactive
Activity (Staphylococcus aureus [14]): inactive

COc1cc(NC(C)CCCNC(=O)C[C@H](NC(=O)[C@@H](N)CCCCN)C(=O)O)c2ncccc2c1 (some centres undefined)
IC50 (Plasmodium falciparum [2]; Plasmodium falciparum, D6, read-out: IC50): 0.13 µg/mL (≈ 0.259 µM)
selectivity ratio [15]: > 91.5
IC50 [5]: 5.8 µM
IC50 (Plasmodium falciparum [6]; Plasmodium falciparum, W2, read-out: IC50): 0.26 µg/mL (≈ 0.517 µM)
Ratio IC50 [16]: 16
Activity (Escherichia coli): inactive
Activity (Pseudomonas aeruginosa): inactive
selectivity ratio [17]: > 183
Activity [9]: inactive
IC50 (Leishmania donovani): Not Active
IC90 (Leishmania donovani): inactive
Activity (Staphylococcus aureus [11]): inactive
IC50 (Vero): Non-toxic
Activity (Plasmodium berghei [18]): 100%
Activity (Plasmodium berghei [19]): Active
Activity (Plasmodium berghei [20]): Active
Activity (Plasmodium berghei [21]): Active
Activity (Staphylococcus aureus [14]): inactive
